Measured values reported in ChEMBL document CHEMBL2424601, “Synthetic chondramide A analogues stabilize filamentous actin and block invasion by Toxoplasma gondii” (J Nat Prod, 2013).
Activity calls are given as the source filed them. The rule behind the calls is not given here.

Tests used:
Toxoplasma gondii [1] = test: Antiparasitic activity against Toxoplasma gondii expressing beta-galactosidase infected in HFF assessed as parasite growth inhibition after 72 hrs; assay type: functional, organism-based
Method in brief: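 β-gal-expressing parasites preincubated 30 min with compound dilutions in DMEM/10% FBS/gentamicin containing 0.2% DMSO, then inoculated at 500/well onto confluent HFF monolayers and cultured continuously; 72 h at 37 °C, 5% CO2. Lysed cells read with chlorophenol red-β-d-galactopyranoside at A570, normalized to untreated control; EC50 from variable-slope log(inhibitor)-response fit, three experiments (n = 4 replicates).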

Toxoplasma gondii [2] = test: Antiparasitic activity against Toxoplasma gondii expressing beta-galactosidase infected in HFF assessed as parasite growth inhibition treated for 2 hrs followed by washout measured after 48 hrs after 72 hrs relative to continuous culture in presence of drug for 48 hrs; assay type: functional
Method in brief: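 β-gal-expressing T. gondii preincubated 30 min with compound dilutions in complete DMEM (10% FBS, gentamicin, 0.2% DMSO), 500 parasites/well onto confluent HFF; compound washed out after 2 h versus continuous exposure; 72 h at 37 °C, 5% CO2. Lysis, chlorophenol red-β-D-galactopyranoside, A570 normalized to untreated; variable-slope log(inhibitor)-response fit; three experiments, n = 4.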

[3] = target: Actin (Toxoplasma gondii) (UniProt P53476); test: Induction of Toxoplasma gondii N-terminally his-tagged recombinant actin polymerization after 1 hr
Chain of Actin (Toxoplasma gondii) (P53476 whole entry): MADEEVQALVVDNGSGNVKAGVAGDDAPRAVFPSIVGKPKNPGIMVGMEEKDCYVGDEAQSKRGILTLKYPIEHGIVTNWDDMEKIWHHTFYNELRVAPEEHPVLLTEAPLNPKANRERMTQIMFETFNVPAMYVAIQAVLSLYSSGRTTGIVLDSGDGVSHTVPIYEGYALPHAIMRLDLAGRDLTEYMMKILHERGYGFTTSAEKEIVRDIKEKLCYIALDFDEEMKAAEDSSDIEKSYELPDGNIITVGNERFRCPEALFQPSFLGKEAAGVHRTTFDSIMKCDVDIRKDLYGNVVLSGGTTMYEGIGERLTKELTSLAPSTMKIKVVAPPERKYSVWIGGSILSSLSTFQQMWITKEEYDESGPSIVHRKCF
Method in brief: (§1)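 His-tagged TgACTI from baculovirus, Ni-NTA purified, cleared at 100000g; 5 μM actin in F-buffer (50 mM KCl, 2 mM MgCl2, 1 mM ATP) with compound plus Alexa 488 phalloidin 1.2 U/μL, 1 h; filaments imaged by fluorescence microscopy (63× oil); lengths averaged over three filaments per point.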

HFF = test: Cytotoxicity against HFF after 72 hrs; assay type: cell-based; conditions: human
Method in brief: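 Confluent HFF monolayers given serial dilutions in complete DMEM with 0.2% DMSO for 72 h; viable cells by MTS colorimetric assay, normalized to untreated cells.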

[4] = target: Actin (Toxoplasma gondii) (UniProt P53476); test: Induction of Toxoplasma gondii N-terminally his-tagged recombinant actin polymerization at 2 uM after 1 hr using phalloidin staining by fluorescence microscopic analysis; method in brief: as §1
[5] = target: Actin (Toxoplasma gondii) (UniProt P53476); test: Induction of Toxoplasma gondii N-terminally his-tagged recombinant actin polymerization at 0.25 uM after 1 hr using phalloidin staining by fluorescence microscopic analysis; method in brief: as §1

Row | SMILES | EC50 (Toxoplasma gondii [1]) | other results
1 | CO[C@@H]1C(=O)O[C@H](C)[C@H](C)/C=C(\C)C[C@H](C)C(=O)N[C@@H](C)C(=O)N(C)[C@H](Cc2c[nH]c3ccccc23)C(=O)N[C@H]1c1ccc(-c2ccccc2)cc1 | 1340 nM | 
2 | CO[C@@H]1C(=O)O[C@H](C)[C@H](C)/C=C(\C)C[C@H](C)C(=O)N[C@@H](C)C(=O)N(C)[C@H](Cc2c[nH]c3ccccc23)C(=O)N[C@H]1c1ccc(C)cc1 | 530 nM | 
3 | CO[C@@H]1C(=O)O[C@H](C)[C@H](C)/C=C(\C)C[C@H](C)C(=O)N[C@@H](C)C(=O)N(C)[C@H](Cc2c[nH]c3ccccc23)C(=O)N[C@H]1c1ccc(C(N)=O)cc1 | ≥ 45000 nM | 
4 | C/C1=C\[C@H](C)C[C@H](C)OC(=O)C[C@H](c2ccc(O)cc2)NC(=O)[C@@H](Cc2c(Br)[nH]c3ccccc23)N(C)C(=O)[C@H](C)NC(=O)[C@@H](C)C1 [JASPAMIDE] | 340 nM | fold change (FC) (Toxoplasma gondii [2]): 1.5; Activity [3]: Active; Activity (HFF): Toxic
5 | C/C1=C\[C@@H](C)[C@@H](C)OC(=O)C[C@H](c2ccc(O)cc2)NC(=O)[C@@H](Cc2c[nH]c3ccccc23)N(C)C(=O)[C@H](C)NC(=O)[C@@H](C)C1 | 480 nM | Activity (HFF): Toxic
6 | CO[C@@H]1C(=O)O[C@H](C)[C@H](C)/C=C(\C)C[C@H](C)C(=O)N[C@@H](C)C(=O)N(C)[C@H](Cc2c[nH]c3ccccc23)C(=O)N[C@H]1c1ccccc1 | 510 nM | fold change (FC) (Toxoplasma gondii [2]): 1.5; Activity [4]: Active; Activity [5]: Active; Activity [3]: Dose-dependent effect
7 | COc1ccc([C@@H]2NC(=O)[C@@H](Cc3c[nH]c4ccccc34)N(C)C(=O)[C@H](C)NC(=O)[C@@H](C)C/C(C)=C/[C@@H](C)[C@@H](C)OC(=O)[C@H]2OC)cc1 | 690 nM | 
8 | CO[C@@H]1C(=O)O[C@H](C)[C@H](C)/C=C(\C)C[C@H](C)C(=O)N[C@@H](C)C(=O)N(C)[C@H](Cc2c[nH]c3ccccc23)C(=O)N[C@H]1c1ccc(N)cc1 | 660 nM | 
9 | CO[C@@H]1C(=O)O[C@H](C)[C@H](C)/C=C(\C)C[C@H](C)C(=O)N[C@@H](C)C(=O)N(C)[C@H](Cc2c(Cl)[nH]c3ccccc23)C(=O)N[C@H]1c1ccc(O)cc1 | 220 nM | Activity (HFF): Toxic
10 | CO[C@@H]1C(=O)O[C@H](C)[C@H](C)/C=C(\C)C[C@H](C)C(=O)N[C@@H](C)C(=O)N(C)[C@H](Cc2c[nH]c3ccccc23)C(=O)N[C@H]1c1ccc(O)cc1 | 560 nM | Activity [4]: Active; Activity [5]: Active; Activity [3]: Dose-dependent effect; Activity (HFF): Toxic
11 | CO[C@@H]1C(=O)O[C@H](C)[C@H](C)/C=C(\C)C[C@H](C)C(=O)N[C@@H](C)C(=O)N(C)[C@H](Cc2c[nH]c3ccccc23)C(=O)N[C@H]1c1ccc(CCO)cc1 | 600 nM | 
12 | CO[C@@H]1C(=O)O[C@H](C)[C@H](C)/C=C(\C)C[C@H](C)C(=O)N[C@@H](C)C(=O)N(C)[C@H](Cc2c[nH]c3ccccc23)C(=O)N[C@H]1c1ccc(C#N)cc1 | 380 nM | 
13 | CO[C@@H]1C(=O)O[C@H](C)[C@H](C)/C=C(\C)C[C@H](C)C(=O)N[C@@H](C)C(=O)N(C)[C@H](Cc2c[nH]c3ccccc23)C(=O)N[C@H]1c1ccc([N+](=O)[O-])cc1 | 610 nM | 
14 | CO[C@@H]1C(=O)O[C@H](C)[C@H](C)/C=C(\C)C[C@H](C)C(=O)N[C@@H](C)C(=O)N(C)[C@H](Cc2c[nH]c3ccccc23)C(=O)N[C@H]1c1ccc(CO)cc1 | 740 nM | 
15 | CO[C@@H]1C(=O)O[C@H](C)[C@H](C)/C=C(\C)C[C@H](C)C(=O)N[C@@H](C)C(=O)N(C)[C@H](Cc2c[nH]c3ccccc23)C(=O)N[C@H]1c1ccc(F)cc1 | 320 nM | 
